# According to ChEMBL document CHEMBL1133390, “Effects of stilbene constituents from rhubarb on nitric oxide production in lipopolysaccharide-activated macrophages” (Bioorg Med Chem Lett, 2000):
# How the values were obtained:
# Format in all cases: functional
# [1] = organism: Mus musculus; test: Inhibitory activity against nitric oxide production in LPS-activated mouse peritoneal macrophages
# In short: (§1)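 Peritoneal exudate cells from male ddY mice, 5 × 10^5 cells/well, pre-cultured 1 h at 37 °C in RPMI 1640 with 5% FCS. Nonadherent cells washed off; adherent macrophages (>95%) given 10 µg/mL LPS plus test compound (DMSO, final 0.5%) for 20 h. Nitrite in medium measured by Griess reagent. Inhibition calculated relative to LPS-stimulated and unstimulated wells; IC50 determined graphically (N=4).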
# [2] = organism: Mus musculus; test: Compound (at 100 uM) was tested for inhibition against nitric oxide production in LPS-activated mouse peritoneal macrophages; in short: as §1
# [3] = organism: Mus musculus; test: Compound was tested for inhibitory activity against nitric oxide production in LPS-activated mouse peritoneal macrophages (*,showed cytotoxicity at 100 uM)
# [4] = organism: Mus musculus; test: Compound (at 10 uM) was tested for inhibition against nitric oxide production in LPS-activated mouse peritoneal macrophages
# [5] = organism: Mus musculus; test: Compound was tested for inhibitory activity against nitric oxide production in LPS-activated mouse peritoneal macrophages (*,showed cytotoxicity at 30 uM)
# [6] = organism: Mus musculus; test: Compound (at 30 uM) was tested for inhibition against nitric oxide production in LPS-activated mouse peritoneal macrophages
IC50 [1] [µM],SMILES,inhibition at 100 µM [2] [%],also measured
69,COc1cc(O[C@@H]2O[C@H](CO)[C@@H](O)[C@H](O)[C@H]2O)c2c(O)c(C(C)=O)c(C)cc2c1,,
> 100,Cc1cc(O)c2c(c1)C(=O)c1cccc(O[C@@H]3O[C@H](COC(=O)c4cc(O)c(O)c(O)c4)[C@@H](O)[C@H](O)[C@H]3O)c1C2=O,31,
> 100,OC[C@H]1O[C@@H](Oc2cc(CCc3cc(O)cc(O)c3)ccc2O)[C@H](O)[C@@H](O)[C@@H]1O,6,
> 100,OC[C@H]1O[C@@H](Oc2cc(/C=C/c3cc(O)cc(O)c3)ccc2O)[C@H](O)[C@@H](O)[C@@H]1O,10,
,COc1cc(O)cc(/C=C/c2ccc(OC)c(OC)c2)c1,,IC50 [3]: 19 µM
49,COc1ccc(CCc2cc(O)cc(O)c2)cc1O,,
63,COc1cc(/C=C/c2cc(O)cc(O)c2)ccc1O,,
> 100,COc1ccc(CCc2cc(O)cc(O[C@@H]3O[C@H](CO)[C@@H](O)[C@H](O)[C@H]3O)c2)cc1O,8,
> 100,C(=C\c1ccccc1)/c1ccccc1,21,
48,COc1ccc(/C=C/c2cc(O)cc(O)c2)cc1O,,
27,COC[C@H]1O[C@@H](Oc2cc(/C=C/c3cc(OC)cc(OC)c3)ccc2OC)[C@H](OC)[C@@H](OC)[C@@H]1OC,,
> 100,COc1cc(/C=C/c2cc(O)cc(O[C@@H]3O[C@H](CO)[C@@H](O)[C@H](O)[C@H]3O)c2)ccc1O,5,
> 100,COc1ccc(/C=C/c2cc(O)cc(O[C@@H]3O[C@H](CO)[C@@H](O)[C@H](O)[C@H]3O)c2)cc1,13,
11,COc1ccc(/C=C/c2cc(O)cc(O[C@@H]3O[C@H](COC(=O)c4cc(O)c(O)c(O)c4)[C@@H](O)[C@H](O)[C@H]3O)c2)cc1O,,
13,COc1ccc(/C=C/c2cc(O)cc(O[C@@H]3O[C@H](CO)[C@@H](O)[C@H](O)[C@H]3OC(=O)c3cc(O)c(O)c(O)c3)c2)cc1O,,
> 100,O=C1c2cccc(O)c2C(=O)c2c(O[C@@H]3O[C@H](CO)[C@@H](O)[C@H](O)[C@H]3O)cc(CO)cc21,46,
32,Oc1cc(O)cc(CCc2ccc(O)c(O)c2)c1,,
,COc1cc(/C=C/c2ccc(OC)c(O)c2)cc(OC)c1,,IC50 [3]: 23 µM
5.8,COC[C@H]1O[C@@H](Oc2cc(/C=C/c3ccc(OC)c(OC)c3)cc(OC)c2)[C@H](OC)[C@@H](OC)[C@@H]1OC,,
> 100,c1ccc(CCc2ccccc2)cc1,26,
,O=C1c2cccc(O)c2C(=O)c2c(O)cc(CO)cc21 [ALOE-EMODIN],,inhibition at 10 µM [4]: 38%; IC50 [5]: > 10 µM
40,O=C(/C=C/c1ccc(O)c(O)c1)OCCc1ccccc1 [CAFFEIC ACID PHENETHYL ESTER],,
> 100,Cc1cc(O[C@@H]2O[C@H](CO)[C@@H](O)[C@H](O)[C@H]2O)c2c(c1)C(=O)c1cccc(O)c1C2=O [CHRYSOPHANEIN],20,
> 100,Cc1cc(O)c2c(c1)C(=O)c1cccc(O)c1C2=O [CHRYSOPHANOL],2,
23,Oc1cc(O)cc(/C=C/c2ccc(O)c(O)c2)c1 [PICEATANNOL],,
> 100,Cc1cc(O)c2c(c1)C(=O)c1cccc(O[C@@H]3O[C@H](CO)[C@@H](O)[C@H](O)[C@H]3O)c1C2=O [PULMATIN],31,
,COc1ccc(/C=C/c2cc(O)cc(O)c2)cc1 [RESVERATROL 4'-METHYL ETHER],,inhibition at 30 µM [6]: 13%; IC50 [3]: > 30 µM
68,Oc1ccc(/C=C/c2cc(O)cc(O)c2)cc1 [RESVERATROL],,
> 100,COc1ccc(/C=C/c2cc(O)cc(O[C@@H]3O[C@H](CO)[C@@H](O)[C@H](O)[C@H]3O)c2)cc1O [RHAPONTIN],25,

SMILES,IC50 [1] [µM],inhibition at 100 µM [2] [%],also measured
"COc1cc(/C=C/c2ccc(OC)c(OC)c2)cc(OC)c1 [(E)-3,4,3',5'-TETRAMETHOXYSTILBENE]",28,,
Oc1ccc(CCc2cc(O)cc(O)c2)cc1 [DIHYDRORESVERATROL],76,,
O=C(O)c1cc(O)c(O)c(O)c1 [GALLIC ACID],63,,
COc1ccc(/C=C/c2cc(OC)cc(OC)c2)cc1 [TRISMETHOXYRESVERATROL],22,,
